Laboratory results: ChEMBL document CHEMBL1125327, “Conformationally restricted deltorphin analogues” (J Med Chem, 1992)
Positions of bridges follow the written chain, without caps; N, C: chain ends. Non-standard residues stand in square brackets, D forms with d. Residues, ends and D or L forms follow the SMILES beside them. Tic = O=C(O)[C@@H]1Cc2ccccc2CN1; Aic = NC1(C(=O)O)Cc2ccccc2C1; Nle = CCCC[C@H](N)C(=O)O

Experiments:
Mu-type opioid receptor [1] = target: T1, Mu-type opioid receptor (Rattus norvegicus, UniProt P33535); experiment: Inhibition of [3H]- ]DAMGO binding to mu receptor from rat brain membrane
In short: (§1)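 Displacement of 0.72 nM [3H]DAMGO from rat brain membranes; 2 h incubation at 0 °C. IC50 read from log dose–displacement curves; Ki calculated by Cheng–Prusoff equation using Kd 1.3 nM for [3H]DAMGO.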

[2] = target: T2, Delta-type opioid receptor (Mus musculus, UniProt P32300); experiment: (§2) Inhibition of electrically evoked contractions in mouse vas deferens; assay type: functional
Mu-type opioid receptor [3] = target: Mu-type opioid receptor (Cavia porcellus, UniProt P97266); experiment: Inhibition of electrically evoked contractions in Guinea pig ileum; assay type: functional, tissue-based
In short: (§3)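 Isolated guinea pig ileum or mouse vas deferens, electrically stimulated; agonist IC50 taken as inhibition of evoked contractions from log dose–response curves. A [Leu5]enkephalin standard curve was run on each preparation and test IC50 values normalised to it. Antagonist Ke derived from IC50 ratio with and without a fixed antagonist concentration.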

[4] = target: T3, Delta-type opioid receptor (Rattus norvegicus, UniProt P33533); experiment: Inhibition of [3H]- ]DSLET binding to delta receptor from rat brain membrane
In short: (§4)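 Displacement of 0.78 nM [3H]DSLET from rat brain membrane preparations, incubated 2 h at 0 °C. IC50 from log dose–displacement curves, converted to Ki via Cheng–Prusoff with a [3H]DSLET Kd of 2.6 nM.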

Mu-type opioid receptor [5] = target: T1, Mu-type opioid receptor; experiment: (§5) Inhibition of [3H]- ]DAMGO binding to Opioid receptor mu 1 from rat brain membrane; in short: as §1
[6] = target: T3, Delta-type opioid receptor; experiment: Inhibition of [3H]- ]DSLET binding to Opioid receptor delta 1 from rat brain membrane; in short: as §4
[7] = target: T2, Delta-type opioid receptor; experiment: as §2; assay type: functional; in short: as §3; remark: listed apart in the source
Mu-type opioid receptor [8] = target: T1, Mu-type opioid receptor; experiment: as §5; in short: as §1; remark: listed apart in the source
[9] = target: T3, Delta-type opioid receptor; experiment: Inhibition of [3H]- ]DSLET binding to opioid receptor delta from rat brain membrane; in short: as §4
Mu-type opioid receptor [10] = target: T1, Mu-type opioid receptor; experiment: Inhibition of [3H]- ]DAMGO binding to opioid receptor mu from rat brain membrane

Chain of Mu-type opioid receptor (Cavia porcellus, UniProt P97266) (P97266 whole entry): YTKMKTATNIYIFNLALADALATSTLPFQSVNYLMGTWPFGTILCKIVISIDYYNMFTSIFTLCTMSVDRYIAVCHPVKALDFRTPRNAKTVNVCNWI
T3 sequence (P33533 whole entry): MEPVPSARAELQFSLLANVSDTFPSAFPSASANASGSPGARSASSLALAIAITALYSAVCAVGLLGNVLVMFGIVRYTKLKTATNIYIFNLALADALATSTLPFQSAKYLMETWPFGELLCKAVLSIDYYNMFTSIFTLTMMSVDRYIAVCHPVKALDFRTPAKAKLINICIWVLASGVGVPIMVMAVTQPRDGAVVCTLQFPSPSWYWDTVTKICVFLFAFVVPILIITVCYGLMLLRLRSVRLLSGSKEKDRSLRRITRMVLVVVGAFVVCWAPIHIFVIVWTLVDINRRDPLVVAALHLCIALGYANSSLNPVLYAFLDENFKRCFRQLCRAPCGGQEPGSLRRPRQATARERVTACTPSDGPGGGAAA
T2 sequence (P32300 whole entry): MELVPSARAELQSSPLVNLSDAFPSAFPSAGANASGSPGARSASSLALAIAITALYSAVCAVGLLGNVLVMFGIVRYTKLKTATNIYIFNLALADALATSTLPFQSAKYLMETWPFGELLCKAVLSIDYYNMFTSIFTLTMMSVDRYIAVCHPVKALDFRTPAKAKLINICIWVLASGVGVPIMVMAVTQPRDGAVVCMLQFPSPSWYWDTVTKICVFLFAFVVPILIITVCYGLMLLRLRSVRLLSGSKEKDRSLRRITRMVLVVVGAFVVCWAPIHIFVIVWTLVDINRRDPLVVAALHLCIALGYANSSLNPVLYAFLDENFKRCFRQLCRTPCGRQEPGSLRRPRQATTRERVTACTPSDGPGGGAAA
T1 sequence (P33535 whole entry): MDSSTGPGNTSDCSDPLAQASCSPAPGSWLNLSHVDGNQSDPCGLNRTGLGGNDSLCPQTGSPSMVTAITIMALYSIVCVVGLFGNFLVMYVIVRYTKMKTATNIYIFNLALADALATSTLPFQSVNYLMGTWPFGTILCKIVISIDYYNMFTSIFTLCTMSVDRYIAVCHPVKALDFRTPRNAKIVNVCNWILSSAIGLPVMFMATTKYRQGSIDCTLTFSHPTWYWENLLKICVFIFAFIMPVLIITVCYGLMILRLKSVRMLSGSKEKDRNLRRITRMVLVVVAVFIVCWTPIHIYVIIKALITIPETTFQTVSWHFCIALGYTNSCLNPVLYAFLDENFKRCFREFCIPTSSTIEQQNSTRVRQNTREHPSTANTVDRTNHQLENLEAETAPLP

## CC(C)[C@@H]1NC(=O)[C@@H](NC(=O)[C@H](Cc2ccccc2)NC(=O)[C@@H](C)NC(=O)[C@@H](N)Cc2ccc(O)cc2)CC(=O)NCCC[C@@H](C(N)=O)NC(=O)[C@H](C(C)C)NC1=O
Mu-type opioid receptor [1]
  Ki: 338 nM
[2]
  IC50: 90.5 nM
Mu-type opioid receptor [3]
  IC50: 251 nM
[4]
  Ki: 562 nM

## CC(C)[C@H](NC(=O)[C@@H]1CCC(=O)NCCCC[C@@H](NC(=O)[C@@H](N)Cc2ccc(O)cc2)C(=O)N[C@@H](Cc2ccccc2)C(=O)N1)C(=O)N[C@H](C(=O)NCC(N)=O)C(C)C
Mu-type opioid receptor [1]
  Ki: 17.5 nM
[2]
  IC50: 0.467 nM
Mu-type opioid receptor [3]
  IC50: 102 nM
[4]
  Ki: 3.66 nM

## CC(C)[C@H](NC(=O)[C@H](CC(=O)O)NC(=O)[C@@H](Cc1ccccc1)NC(=O)[C@@H](C)NC(=O)[C@@H](N)Cc1ccc(O)cc1)C(=O)N[C@H](C(=O)NCC(N)=O)C(C)C
Mu-type opioid receptor [3]
  IC50: 11900 nM
Mu-type opioid receptor [5]
  Ki: 8650 nM
[6]
  Ki: 67.2 nM

## CC(C)[C@@H]1NC(=O)[C@H](CC(=O)O)NC(=O)[C@H](Cc2ccccc2)NC(=O)[C@H](NC(=O)[C@@H](N)Cc2ccc(O)cc2)CCCCNC(=O)CC[C@@H](C(N)=O)NC(=O)[C@H](C(C)C)NC1=O
Mu-type opioid receptor [1]
  Ki: 891 nM
[2]
  IC50: 17.3 nM
Mu-type opioid receptor [3]
  IC50: 380 nM
[4]
  Ki: 248 nM

## CCCC[C@H](NC(=O)[C@H](CC(C)C)NC(=O)[C@H](Cc1cnc[nH]1)NC(=O)[C@H](Cc1ccccc1)NC(=O)[C@@H](CCCC)NC(=O)[C@@H](N)Cc1ccc(O)cc1)C(=O)N[C@@H](CC(=O)O)C(N)=O
Mu-type opioid receptor [1]
  Ki: 117 nM
Mu-type opioid receptor [3]
  IC50: 241 nM
[4]
  Ki: 0.665 nM
[7]
  IC50: 0.712 nM

## CC(C)[C@@H]1NC(=O)[C@@H](NC(=O)[C@H](Cc2ccccc2)NC(=O)CNC(=O)[C@@H](N)Cc2ccc(O)cc2)CCC(=O)NCCCC[C@@H](C(N)=O)NC(=O)[C@H](C(C)C)NC1=O (H-YGFEVVK-NH2; lactam 4-7)
Mu-type opioid receptor [1]
  Ki: 955 nM
[2]
  IC50: 919 nM
Mu-type opioid receptor [3]
  IC50: 3880 nM
[4]
  Ki: 724 nM

## CC(C)[C@H](NC(=O)[C@H](CC(=O)O)NC(=O)[C@H](Cc1ccccc1)NC(=O)[C@@H]1Cc2ccccc2CN1C(=O)[C@@H](N)Cc1ccc(O)cc1)C(=O)N[C@H](C(=O)NCC(N)=O)C(C)C (H-Y[Tic]FDVVG-NH2)
[2]
  IC50: 22.8 nM
Mu-type opioid receptor [3]
  IC50: > 65000 nM
Mu-type opioid receptor [5]
  Ki: 9230 nM
[6]
  Ki: 6.49 nM

## CCCC[C@H](NC(=O)[C@H](CC(C)C)NC(=O)[C@H](Cc1ccccc1)NC(=O)[C@H](Cc1ccccc1)NC(=O)[C@@H]1Cc2ccccc2CN1C(=O)[C@@H](N)Cc1ccc(O)cc1)C(=O)N[C@@H](CC(=O)O)C(N)=O (H-Y[Tic]FFL[Nle]D-NH2)
[2]
  IC50: > 10000 nM
Mu-type opioid receptor [3]
  IC50: > 10000 nM
Mu-type opioid receptor [5]
  Ki: 4150 nM
[6]
  Ki: 8.27 nM

## CC(C)[C@H](NC(=O)[C@H](CC(=O)O)NC(=O)C1(NC(=O)[C@@H](C)NC(=O)[C@@H](N)Cc2ccc(O)cc2)Cc2ccccc2C1)C(=O)N[C@H](C(=O)NCC(N)=O)C(C)C (H-Y[dA][Aic]DVVG-NH2)
[2]
  IC50: 0.0803 nM
Mu-type opioid receptor [3]
  IC50: 290 nM
Mu-type opioid receptor [5]
  Ki: 207 nM
[6]
  Ki: 4.96 nM

## CC(C)[C@H](NC(=O)[C@H](CC(=O)O)NC(=O)[C@@H]1Cc2ccccc2CN1C(=O)[C@@H](C)NC(=O)[C@@H](N)Cc1ccc(O)cc1)C(=O)N[C@H](C(=O)NCC(N)=O)C(C)C (H-Y[dA][Tic]DVVG-NH2)
[2]
  IC50: 481 nM
Mu-type opioid receptor [3]
  IC50: 14500 nM
Mu-type opioid receptor [8]
  Ki: 4960 nM
Mu-type opioid receptor [5]
  Ki: 15200 nM

## CC(C)[C@H](NC(=O)[C@H](CC(=O)O)NC(=O)C1(NC(=O)[C@@H](C)NC(=O)[C@@H](N)Cc2ccc(O)cc2)CCc2ccccc2C1)C(=O)N[C@H](C(=O)NCC(N)=O)C(C)C (stereo in doubt; 2)
[2]
  IC50: 0.115 nM
Mu-type opioid receptor [3]
  IC50: 1820 nM
Mu-type opioid receptor [5]
  Ki: 671 nM
[6]
  Ki: 5.36 nM

## CC(C)[C@H](NC(=O)[C@H](CC(=O)O)NC(=O)C1(NC(=O)[C@@H](C)NC(=O)[C@@H](N)Cc2ccc(O)cc2)CCc2ccccc2C1)C(=O)N[C@H](C(=O)NCC(N)=O)C(C)C (stereo in doubt; 3)
[2]
  IC50: 0.163 nM
[9]
  Ki: 6.52 nM
Mu-type opioid receptor [3]
  IC50: 1380 nM
Mu-type opioid receptor [10]
  Ki: 1410 nM

## CSCC[C@H](NC(=O)[C@H](CC(C)C)NC(=O)[C@H](Cc1cnc[nH]1)NC(=O)[C@H](Cc1ccccc1)NC(=O)[C@@H](CCSC)NC(=O)[C@@H](N)Cc1ccc(O)cc1)C(=O)N[C@@H](CC(=O)O)C(N)=O (stereo in doubt; 7) [DELTORPHIN A]
Mu-type opioid receptor [1]
  Ki: 143 nM
[2]
  IC50: 98.3 nM
Mu-type opioid receptor [3]
  IC50: 4420 nM
[4]
  Ki: 290 nM

## CSCC[C@H](NC(=O)[C@H](CC(C)C)NC(=O)[C@H](Cc1cnc[nH]1)NC(=O)[C@H](Cc1ccccc1)NC(=O)[C@@H](CCSC)NC(=O)[C@@H](N)Cc1ccc(O)cc1)C(=O)N[C@@H](CC(=O)O)C(N)=O (stereo in doubt; 12) [DELTORPHIN A]
Mu-type opioid receptor [1]
  Ki: 415 nM
[2]
  IC50: 0.695 nM
Mu-type opioid receptor [3]
  IC50: 281 nM
[4]
  Ki: 2.13 nM

## CC(C)[C@H](NC(=O)[C@H](CC(=O)O)NC(=O)[C@H](Cc1ccccc1)NC(=O)[C@@H](C)NC(=O)[C@@H](N)Cc1ccc(O)cc1)C(=O)N[C@H](C(=O)NCC(N)=O)C(C)C [DELTORPHIN C]
[9]
  Ki: 1.44 nM
Mu-type opioid receptor [3]
  IC50: 854 nM
Mu-type opioid receptor [10]
  Ki: 262 nM
